Paper PMC3241894 (ACS chemical biology, 2011)

Tests used:
[1] = tested on: FKBP38 and Hsp90 binding interaction; experiment: pure protein binding assay FKBP38 and Hsp90; set-up: species or system human; conditions: 100 nM Hsp90, 50 nM GST-FKBP38, 0–10 µM compound
[2] = tested on: FKBP52 and Hsp90 binding interaction; experiment: pure protein binding assay FKBP52 and Hsp90; set-up: species or system human; conditions: 100 nM Hsp90, 50 nM GST-FKBP52, 0–10 µM compound
HeLa cells = experiment: Hsp90 over-expression experiments, cell survival; assay type: cell-based; conditions: pCMV-Hsp90 vs pCMV control, compound 1 50 µM, 2 5 µM, 17-AAG 100 nM
How it was run: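 HeLa cells (~30% confluent) were co-transfected by PolyFect with HSP90α and HSP90β plasmids (0.5 µg each) or empty pCMV (1 µg). Hsp90 overexpression was checked by Western blot. After 24 h, cells received DMSO (control), test compound (50 or 5 µM) or 17-AAG (100 nM), and survival was read by CCK-8. Three repeats, mean ± SEM.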

Hsp70 = Hsp70 up-regulation in compound-treated cells; assay type: cell-based; conditions: HCT-116 cells, 24 hours
How it was run: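 HCT-116 cells exposed for 24 h to test compound (0–25 µM), or to 17-AAG (0–200 nM) as reference Hsp90 inhibitor. Cells were then harvested and lysed, and lysates probed for Hsp70 by Western blot with GAPDH as loading control. Experiments were repeated three times, reported as mean ± SEM, and compared by unpaired t-test.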

## C=CCNC1=C2C[C@@H](C)C[C@H](OC)[C@H](O)[C@@H](C)/C=C(\C)[C@H](OC(N)=O)[C@@H](OC)/C=C\C=C(/C)C(=O)NC(=CC1=O)C2=O [17-AAG, 17-(allylamino)-17-demethoxygeldanamycin]
[1]
  inhibition of binding between Hsp90 and FKBP38: do not affect
[2]
  inhibition of binding between Hsp90 and FKBP52: do not affect
HeLa cells
  cytotoxic effect on Hsp90 over-expressing cells relative to control cells: also true
Hsp70
  Hsp70 up-regulation over control: 100%
